Measurements published in ChEMBL document CHEMBL3779840, “Discovery of 2-((3-Amino-4-methylphenyl)amino)-N-(2-methyl-5-(3-(trifluoromethyl)benzamido)phenyl)-4-(methylamino)pyrimidine-5-carboxamide (CHMFL-ABL-053) as a Potent, Selective, and Orally Available BCR-ABL/SRC/p38 Kinase Inhibitor for Chronic Myeloid Leukemia” (J Med Chem, 2016).
Calls of active or inactive are those of the source. The rule behind the calls is not given here.

Legend:
[1] = tested on: Mast/stem cell growth factor receptor Kit (Homo sapiens), P10721 [V559D]; assay: Inhibition of partial length human KIT V559D mutant expressed in bacterial expression system assessed as residual activity at 1 uM relative to control
[2] = target: T1, Mitogen-activated protein kinase 14 (Homo sapiens, UniProt Q16539); assay: Inhibition of P38-alpha phosphorylation in human KU812 cells at 0.01 to 3 uM after 1 hr by immunoblotting method; format: cell-based
Method in brief: (§1)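 KU812, K562 and MEG-01 cells were exposed to compound at the indicated concentrations for 1 h. Whole-cell lysates were then analysed by Western blot for phosphorylated signaling proteins.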

[3] = target: T2, Bcr/Abl fusion protein (Homo sapiens) (UniProt P00519+P11274); assay: Inhibition of BCR/ABL autophosphorylation at Y245 site in human MEG01 cells at 300 nM after 1 hr by immunoblotting method; format: cell-based; details: MEG-01; method in brief: as §1
[4] = target: T2, Bcr/Abl fusion protein (Homo sapiens); details: BaF3
HEL = assay: Antiproliferative activity against human HEL cells assessed as cell viability after 72 hrs by CellTiter-Glo or CCK-8 assay; format: functional
K562 [5] = assay: Induction of cell cycle arrest in human K562 cells assessed as accumulation at G0/G1-phase after 12 hrs by propidium iodide/RNase staining based flow cytometry; format: functional
[6] = tested on: Bcr/Abl fusion protein (Homo sapiens), P00519+P11274 [Q252H]; details: BaF3
[7] = Oral bioavailability in Sprague-Dawley rat at 10 mg/kg; format: ADME, organism-based; details: in vivo
MEG-01 [8] = assay: Induction of cell cycle arrest in human MEG01 cells assessed as accumulation at G0/G1-phase after 12 hrs by propidium iodide/RNase staining based flow cytometry; format: functional
[9] = target: T1, Mitogen-activated protein kinase 14; assay: Inhibition of full length human wild type p38-alpha expressed in bacterial expression system assessed as residual activity at 1 uM relative to control
[10] = tested on: Bcr/Abl fusion protein (Homo sapiens), P00519+P11274 [M351T]; details: BaF3
[11] = Mean residence time (0 to infinity) in Sprague-Dawley rat at 10 mg/kg, po; format: ADME, organism-based; details: in vivo
[12] = target: T3, Discoidin domain-containing receptor 2 (Homo sapiens) (UniProt Q16832); assay: Inhibition of partial length human wild type DDR2 expressed in mammalian expression system assessed as residual activity at 1 uM relative to control
T3 sequence (whole entry): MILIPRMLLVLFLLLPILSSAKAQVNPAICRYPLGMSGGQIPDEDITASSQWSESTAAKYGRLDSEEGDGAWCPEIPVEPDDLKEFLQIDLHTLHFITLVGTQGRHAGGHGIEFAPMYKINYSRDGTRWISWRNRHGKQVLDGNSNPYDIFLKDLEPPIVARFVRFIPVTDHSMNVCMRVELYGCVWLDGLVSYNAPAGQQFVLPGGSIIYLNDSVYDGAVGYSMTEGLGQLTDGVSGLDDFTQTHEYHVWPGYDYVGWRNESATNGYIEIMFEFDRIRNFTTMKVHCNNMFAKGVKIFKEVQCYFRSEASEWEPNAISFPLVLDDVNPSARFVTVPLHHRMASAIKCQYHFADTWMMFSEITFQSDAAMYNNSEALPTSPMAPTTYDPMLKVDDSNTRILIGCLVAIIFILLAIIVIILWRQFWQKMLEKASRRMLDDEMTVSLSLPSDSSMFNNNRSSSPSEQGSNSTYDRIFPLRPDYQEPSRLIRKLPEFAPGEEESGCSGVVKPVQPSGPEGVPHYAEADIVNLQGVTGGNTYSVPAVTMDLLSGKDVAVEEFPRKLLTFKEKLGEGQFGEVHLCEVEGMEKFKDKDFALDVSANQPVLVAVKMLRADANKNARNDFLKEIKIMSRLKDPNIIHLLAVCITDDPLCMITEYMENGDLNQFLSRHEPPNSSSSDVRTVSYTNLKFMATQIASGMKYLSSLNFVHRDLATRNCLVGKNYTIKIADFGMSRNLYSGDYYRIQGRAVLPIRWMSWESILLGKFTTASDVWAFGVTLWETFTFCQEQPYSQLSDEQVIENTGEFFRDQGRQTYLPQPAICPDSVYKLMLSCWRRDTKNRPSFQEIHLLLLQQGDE

[13] = target: T1, Mitogen-activated protein kinase 14; assay: Inhibition of P38-alpha phosphorylation in human MEG01 cells at 0.01 to 3 uM after 1 hr by immunoblotting method; format: cell-based; details: MEG-01; method in brief: as §1
K562 [14] = assay: Antitumor activity against human K562 cells xenografted in nu/nu mouse assessed as reduction in tumor growth administered through oral gavage after 16 days of continuous administration; format: functional
Method in brief: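 Female nu/nu mice bore established K562 xenografts and received daily oral dosing at 25.0 or 50.0 mg/kg/d, or vehicle, starting when tumors reached 200 to 400 mm3, for 16 days. Groups had 5 animals; data are mean ± SEM. Tumor size and body weight were normalized to initial values, and final tumor weight was recorded. Tumor tissue was stained with HE, Ki-67 and TUNEL.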

[15] = Cmax in Sprague-Dawley rat at 10 mg/kg, po; format: ADME, organism-based; design: dose 10 mg/kg, route oral; details: in vivo
[16] = target: T4, Proto-oncogene tyrosine-protein kinase Src (Homo sapiens, UniProt P12931); assay: Inhibition of SRC phosphorylation in human MEG01 cells at 0.01 to 3 uM after 1 hr by immunoblotting method; format: cell-based; details: MEG-01
Method in brief: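 Cells were treated for 1 h at the indicated concentrations. Whole-cell lysates were then analysed by Western blot for phosphorylation of signalling proteins in the BCR-ABL pathway.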

[17] = target: Mast/stem cell growth factor receptor Kit (Homo sapiens, UniProt P10721); assay: Inhibition of His-tagged recombinant human c-Kit […] expressed in mammalian expression system
[18] = target: T2, Bcr/Abl fusion protein (Homo sapiens); assay: Inhibition of BCR/ABL in human KU812 cells assessed as downregulation of CrkL phosphorylation at […] site after 1 hr by immunoblotting method; format: cell-based; method in brief: as §1
[19] = tested on: Bcr/Abl fusion protein (Homo sapiens), P00519+P11274 [Y253F]; details: BaF3
[20] = target: Ephrin type-A receptor 8 (Homo sapiens) (UniProt P29322); assay: Inhibition of partial length human wild type EPHA8 expressed in bacterial expression system assessed as residual activity at 1 uM relative to control
MEG-01 [21] = assay: Induction of apoptosis in human MEG01 cells assessed as increase in cleaved PARP level at 100 nM after 48 hrs by immunoblotting method; format: functional, cell-based
[22] = target: Ephrin type-B receptor 6 (Homo sapiens) (UniProt O15197); assay: Inhibition of partial length human wild type EPHB6 expressed in mammalian expression system assessed as residual activity at 1 uM relative to control
[23] = target: T2, Bcr/Abl fusion protein (Homo sapiens); assay: Inhibition of BCR/ABL autophosphorylation at Y245 site in human K562 cells at 300 nM after 1 hr by immunoblotting method; format: cell-based; method in brief: as §1
[24] = target: T4, Proto-oncogene tyrosine-protein kinase Src; assay: Inhibition of full length recombinant human C-terminal His-tagged SRC expressed in Baculovirus expression system
Method in brief: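 IC50 values were determined with the Invitrogen SelectScreen biochemical kinase assay.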

[25] = Half life in Sprague-Dawley rat at 1 mg/kg, iv; format: ADME, organism-based; details: in vivo

T2 sequence (P00519 whole entry, looked up, the tested form may be a part): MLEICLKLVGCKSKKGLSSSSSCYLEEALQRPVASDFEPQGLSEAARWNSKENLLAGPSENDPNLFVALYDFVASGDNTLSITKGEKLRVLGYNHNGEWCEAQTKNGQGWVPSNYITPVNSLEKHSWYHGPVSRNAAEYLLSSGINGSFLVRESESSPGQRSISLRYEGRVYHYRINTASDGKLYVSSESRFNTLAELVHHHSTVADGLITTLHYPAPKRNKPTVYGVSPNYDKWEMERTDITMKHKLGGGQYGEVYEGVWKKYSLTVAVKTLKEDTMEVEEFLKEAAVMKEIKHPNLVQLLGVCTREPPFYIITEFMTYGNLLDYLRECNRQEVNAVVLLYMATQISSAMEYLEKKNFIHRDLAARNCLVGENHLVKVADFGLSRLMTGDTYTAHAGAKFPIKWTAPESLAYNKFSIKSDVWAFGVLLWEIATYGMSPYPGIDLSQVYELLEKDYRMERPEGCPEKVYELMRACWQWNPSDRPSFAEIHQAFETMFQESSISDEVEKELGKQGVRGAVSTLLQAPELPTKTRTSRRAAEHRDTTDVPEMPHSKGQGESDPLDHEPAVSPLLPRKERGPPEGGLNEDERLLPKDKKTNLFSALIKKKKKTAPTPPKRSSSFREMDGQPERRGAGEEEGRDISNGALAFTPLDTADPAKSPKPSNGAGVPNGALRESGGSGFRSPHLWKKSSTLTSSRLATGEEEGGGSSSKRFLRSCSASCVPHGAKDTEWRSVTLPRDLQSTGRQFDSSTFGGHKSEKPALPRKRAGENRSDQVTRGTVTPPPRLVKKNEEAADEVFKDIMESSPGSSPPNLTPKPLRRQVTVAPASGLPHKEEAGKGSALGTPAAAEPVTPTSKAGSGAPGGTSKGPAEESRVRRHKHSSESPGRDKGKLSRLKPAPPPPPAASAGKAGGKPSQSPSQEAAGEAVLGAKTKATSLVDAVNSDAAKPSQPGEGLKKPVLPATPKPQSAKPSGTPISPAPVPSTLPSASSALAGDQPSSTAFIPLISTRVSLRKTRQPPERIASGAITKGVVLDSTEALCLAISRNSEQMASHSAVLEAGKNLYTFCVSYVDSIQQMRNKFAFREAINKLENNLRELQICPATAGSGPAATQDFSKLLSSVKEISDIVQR
T2 sequence (P11274 whole entry, looked up, the tested form may be a part): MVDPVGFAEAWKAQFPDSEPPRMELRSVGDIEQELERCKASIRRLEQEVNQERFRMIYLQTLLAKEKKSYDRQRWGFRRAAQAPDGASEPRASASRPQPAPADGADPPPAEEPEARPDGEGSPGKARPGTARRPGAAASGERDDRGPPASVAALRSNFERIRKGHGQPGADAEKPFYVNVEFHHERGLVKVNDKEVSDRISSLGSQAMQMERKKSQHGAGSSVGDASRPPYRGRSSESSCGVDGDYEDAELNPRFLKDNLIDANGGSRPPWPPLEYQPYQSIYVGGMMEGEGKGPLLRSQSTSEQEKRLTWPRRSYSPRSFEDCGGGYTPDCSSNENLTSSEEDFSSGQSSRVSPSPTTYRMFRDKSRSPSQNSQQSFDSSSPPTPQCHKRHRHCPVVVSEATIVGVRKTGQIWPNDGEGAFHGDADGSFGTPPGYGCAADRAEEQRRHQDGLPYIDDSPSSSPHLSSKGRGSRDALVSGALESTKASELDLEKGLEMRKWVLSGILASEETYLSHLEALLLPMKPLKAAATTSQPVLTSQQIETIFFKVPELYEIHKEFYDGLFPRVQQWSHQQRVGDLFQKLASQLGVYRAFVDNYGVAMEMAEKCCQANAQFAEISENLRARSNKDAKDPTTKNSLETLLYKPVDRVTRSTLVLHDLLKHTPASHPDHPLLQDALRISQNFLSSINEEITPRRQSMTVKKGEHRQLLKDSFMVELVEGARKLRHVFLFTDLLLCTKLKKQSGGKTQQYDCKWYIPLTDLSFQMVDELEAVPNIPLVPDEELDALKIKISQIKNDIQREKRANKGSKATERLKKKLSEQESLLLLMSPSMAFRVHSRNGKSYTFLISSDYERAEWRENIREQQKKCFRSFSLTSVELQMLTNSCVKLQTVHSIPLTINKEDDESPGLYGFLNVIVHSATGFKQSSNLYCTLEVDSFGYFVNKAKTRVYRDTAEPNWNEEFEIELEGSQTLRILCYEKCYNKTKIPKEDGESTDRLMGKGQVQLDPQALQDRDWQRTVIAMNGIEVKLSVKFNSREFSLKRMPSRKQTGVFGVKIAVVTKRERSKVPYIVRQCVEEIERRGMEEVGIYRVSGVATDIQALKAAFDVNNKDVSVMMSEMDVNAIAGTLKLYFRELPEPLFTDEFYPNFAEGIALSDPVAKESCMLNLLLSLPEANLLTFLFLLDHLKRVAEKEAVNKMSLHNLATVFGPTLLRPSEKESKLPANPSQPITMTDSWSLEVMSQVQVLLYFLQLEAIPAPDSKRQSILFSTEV
T1 sequence (Q16539 whole entry): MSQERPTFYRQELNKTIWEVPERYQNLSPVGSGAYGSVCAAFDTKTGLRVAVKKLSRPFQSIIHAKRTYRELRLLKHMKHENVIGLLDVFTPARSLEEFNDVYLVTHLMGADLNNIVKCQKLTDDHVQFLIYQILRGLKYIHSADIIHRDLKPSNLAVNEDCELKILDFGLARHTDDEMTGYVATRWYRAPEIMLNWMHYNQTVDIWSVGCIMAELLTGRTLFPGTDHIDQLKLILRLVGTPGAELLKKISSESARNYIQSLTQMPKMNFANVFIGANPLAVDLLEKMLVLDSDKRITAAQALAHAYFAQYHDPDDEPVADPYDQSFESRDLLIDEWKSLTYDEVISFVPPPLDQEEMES
T4 sequence (P12931 2-536 limits assumed): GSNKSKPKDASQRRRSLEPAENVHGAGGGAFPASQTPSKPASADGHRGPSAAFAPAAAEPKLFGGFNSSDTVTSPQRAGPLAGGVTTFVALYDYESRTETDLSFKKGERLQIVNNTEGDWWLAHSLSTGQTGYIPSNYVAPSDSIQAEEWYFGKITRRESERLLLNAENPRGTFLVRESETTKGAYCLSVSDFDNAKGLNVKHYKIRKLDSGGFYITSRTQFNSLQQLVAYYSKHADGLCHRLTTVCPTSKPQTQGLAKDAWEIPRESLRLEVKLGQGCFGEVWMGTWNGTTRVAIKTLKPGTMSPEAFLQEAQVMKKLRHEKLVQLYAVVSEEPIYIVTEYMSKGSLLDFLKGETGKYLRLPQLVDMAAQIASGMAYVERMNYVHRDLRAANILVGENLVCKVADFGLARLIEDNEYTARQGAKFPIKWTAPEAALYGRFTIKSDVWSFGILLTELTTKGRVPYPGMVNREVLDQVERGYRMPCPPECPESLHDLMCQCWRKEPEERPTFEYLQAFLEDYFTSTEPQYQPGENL
Sequence of Mast/stem cell growth factor receptor Kit (Homo sapiens), P10721 [V559D] (P10721 whole entry V559D): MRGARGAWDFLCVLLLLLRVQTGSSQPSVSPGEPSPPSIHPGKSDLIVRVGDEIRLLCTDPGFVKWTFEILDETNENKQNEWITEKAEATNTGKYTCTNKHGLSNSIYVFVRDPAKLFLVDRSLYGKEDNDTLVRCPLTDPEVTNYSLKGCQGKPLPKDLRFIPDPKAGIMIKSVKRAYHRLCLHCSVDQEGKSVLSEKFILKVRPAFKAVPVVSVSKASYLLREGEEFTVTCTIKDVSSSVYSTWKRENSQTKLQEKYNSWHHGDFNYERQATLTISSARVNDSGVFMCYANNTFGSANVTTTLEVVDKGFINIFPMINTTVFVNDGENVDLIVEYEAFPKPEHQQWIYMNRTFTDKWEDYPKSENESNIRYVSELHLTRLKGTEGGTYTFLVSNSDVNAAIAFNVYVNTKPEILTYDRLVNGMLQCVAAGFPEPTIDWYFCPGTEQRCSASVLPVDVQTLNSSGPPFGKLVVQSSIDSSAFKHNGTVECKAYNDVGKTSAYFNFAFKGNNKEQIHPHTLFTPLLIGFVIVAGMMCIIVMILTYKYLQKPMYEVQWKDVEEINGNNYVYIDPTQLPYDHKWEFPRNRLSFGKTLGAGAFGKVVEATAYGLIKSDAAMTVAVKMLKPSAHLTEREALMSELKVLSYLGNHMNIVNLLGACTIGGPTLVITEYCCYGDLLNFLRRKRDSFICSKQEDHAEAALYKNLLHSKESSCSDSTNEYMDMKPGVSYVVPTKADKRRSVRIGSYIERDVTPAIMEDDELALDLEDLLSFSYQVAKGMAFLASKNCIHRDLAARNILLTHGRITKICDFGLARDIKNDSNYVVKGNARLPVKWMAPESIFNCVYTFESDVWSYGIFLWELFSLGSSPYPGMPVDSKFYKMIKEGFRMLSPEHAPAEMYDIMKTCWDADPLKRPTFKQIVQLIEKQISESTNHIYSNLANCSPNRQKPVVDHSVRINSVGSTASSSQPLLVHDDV
Sequence of Mast/stem cell growth factor receptor Kit (P10721 whole entry, the tested form may be a part): as the sequence (P10721 whole entry V559D) above, with D559V counted along it

In the case of CNc1nc(Nc2ccc(C)c(N)c2)ncc1C(=O)Nc1cc(NC(=O)c2cccc(C(F)(F)F)c2)ccc1C, the Activity [1] is reported as 1%, the inhibition [2] is reported as “Active” and the inhibition [3] is reported as “Active”. The GI50 [4] was 0.007 µM, the GI50 (HEL) was over 10 µM and the Activity (K562 [5]) was “Dose-dependent effect”. For the same compound, the GI50 [6] was 0.14 µM, the bioavailability [7] was 24.2% and the Activity (MEG-01 [8]) was “Dose-dependent effect”. For the same compound, the Activity [9] was 0%, the GI50 [10] was 0.045 µM and the MRT inf [11] was 5.51 h. For the same compound, the Activity [12] was 0%, the inhibition [13] was “Active” and the TGI (K562 [14]) was “Dose-dependent effect”. The Cmax [15] was 0.368 µg/mL, the inhibition [16] was “inactive” and the IC50 [17] was over 10 µM. The inhibition [18] was “Dose-dependent effect”, the GI50 [19] was 0.363 µM and the Activity [20] was 0.8%. For the same compound, the Activity (MEG-01 [21]) was “Active”, the Activity [22] was 0.95% and the inhibition [23] was “Active”. It also gave an IC50 [24] of 0.09 µM and a half-life [25] of 2.82 h.
